Measured values as given in ChEMBL document CHEMBL4480450, “Cytotoxic Germacrane-Type Sesquiterpene Lactones from the Whole Plant of Carpesium lipskyi” (J Nat Prod, 2019).
pIC50: −log10 of the molar value.

Experiments:
A549 = experiment: Cytotoxicity against human A549 cells after 72 hrs by CCK8 assay; assay type: functional, cell-based; conditions: A549, 72 h
Outline: (§1)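 Cells seeded in 96-well plates and left overnight at 37 °C in humidified 5% CO2. Serial dilutions of the compounds added, then 72 h further incubation. CCK-8 reagent added for the last 4 h and absorbance read at 450 nm.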

HL-60 = experiment: Cytotoxicity against human HL60 cells after 72 hrs by CCK8 assay; assay type: functional, cell-based; conditions: HL-60, 72 h; outline: as §1

Row | SMILES | pIC50 (A549) | pIC50 (HL-60)
1 | C=C1C(=O)O[C@H]2[C@H]1[C@H](OC(=O)/C(C)=C\C)C(=O)[C@H](C)CCC[C@](C)(O)[C@@H]2OC(=O)C(C)C | 5.33 | 5.52
2 | C=C1C(=O)O[C@H]2[C@H]1[C@H](OC(=O)C(C)C)C(=O)[C@H](C)CCC[C@](C)(O)[C@@H]2OC(=O)C(C)C | 5.28 | 5.30
3 | C=C1C(=O)O[C@@H]2[C@@H]1[C@H](O)[C@@H](OC(=O)C(C)C)[C@@H](C)CCC(=O)[C@](C)(O)[C@H]2OC(=O)C(C)C | 5.40 | 5.23
4 | C=C1C(=O)O[C@H]2[C@@H]1[C@@H](OC(=O)CC(C)C)[C@@]1(O)O[C@H](CC[C@H]1C)[C@](C)(O)[C@@H]2OC(=O)C(C)CC (stereo not given in full) | 5.17 | 5.25
5 | C=C1C(=O)O[C@H]2[C@@H]1[C@@H](OC(=O)CC(C)C)[C@@]1(O)O[C@H](CC[C@H]1C)[C@](C)(O)[C@@H]2OC(=O)C(C)C | 4.99 | 5.21
6 | C=C1C(=O)O[C@H]2[C@@H]1[C@H](OC(=O)CC(C)C)C(=O)[C@H](C)C[C@H]1O[C@@H]1[C@](C)(O)[C@@H]2OC(=O)C(C)C | < 5.00 | 5.55
7 | C=C1C(=O)O[C@H]2[C@H]1[C@@H](O)[C@H](OC(=O)CC(C)C)[C@H](C)CCC(=O)[C@](C)(O)[C@@H]2OC(=O)C(C)C (relative stereo) | 5.21 | 5.26
8 | COc1cccc2c1C(=O)c1c(O)c3c(c(O)c1C2=O)C[C@@](O)(C(=O)CO)C[C@@H]3O[C@H]1C[C@H](N)[C@H](O)[C@H](C)O1 [DOXORUBICIN] | 6.40 | 
